From ChEMBL document CHEMBL4689842, “EUbOPEN Chemogenomics Library wave 1” (2021)

Test system: Fibroblast
Assay: Multiplex assay against human fibroblast
Type: toxicity, cell-based
In short: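 Per cents of healthy-nucleus cells form the tubulin, mitochondrial-mass and membrane-permeability phenotype values. Live cells were stained at seeding with Hoechst33342, BioTracker Green Microtubule Cytoskeleton Dye, MitoTracker Red and Annexin V Alexa Fluor 680. After compound addition they were imaged on a CQ1 microscope at 37°C and 5% CO2, and CellPathfinder machine-learning gating split them into Hoechst high-intensity objects or normal cells, normal cells into healthy, pyknosed or fragmented nuclei, and pyknosed cells into mitotic or apoptotic.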

[1] = 12 h, 1 µM, compound concentration 1 uM, replicate 1
[2] = 12 h, 1 µM, compound concentration 1 uM, replicate 2
[3] = 12 h, 10 µM, compound concentration 10 uM, replicate 1
[4] = 12 h, 10 µM, compound concentration 10 uM, replicate 2
[5] = 24 h, 1 µM, compound concentration 1 uM, replicate 1
[6] = 24 h, 1 µM, compound concentration 1 uM, replicate 2
[7] = 24 h, 10 µM, compound concentration 10 uM, replicate 1

## COc1ccc(NS(=O)(=O)c2sc3ccc(Cl)cc3c2C)cc1N1CCNCC1.Cl
[1]
  Population Apoptotic (%): 50%
  Population Fragmented Nuclei (%): 25%
  Population Healthy Nuclei (%): 38%
  Population Hoechst High Intensity Objects (%): 10%
  Population Membrane Permeable-Phenotype (%): 30%
  Population Mitochondria Different-Phenotype (%): 4%
  Population Mitotic Cells (%): 50%
  Population Normal (%): 89%
  Population Pyknosed Nuclei (%): 35%
  Population Tubulin-Different-Phenotype (%): 30%
  Total Cell Count: 125
[2]
  Population Apoptotic (%): 28%
  Population Fragmented Nuclei (%): 13%
  Population Healthy Nuclei (%): 69%
  Population Hoechst High Intensity Objects (%): 12%
  Population Membrane Permeable-Phenotype (%): 0%
  Population Mitochondria Different-Phenotype (%): 26%
  Population Mitotic Cells (%): 71%
  Population Normal (%): 87%
  Population Pyknosed Nuclei (%): 16%
  Population Tubulin-Different-Phenotype (%): 10%
  Total Cell Count: 69
[3]
  Population Apoptotic (%): 75%
  Population Fragmented Nuclei (%): 33%
  Population Healthy Nuclei (%): 47%
  Population Hoechst High Intensity Objects (%): 22%
  Population Membrane Permeable-Phenotype (%): 1%
  Population Mitochondria Different-Phenotype (%): 40%
  Population Mitotic Cells (%): 24%
  Population Normal (%): 77%
  Population Pyknosed Nuclei (%): 19%
  Population Tubulin-Different-Phenotype (%): 88%
  Total Cell Count: 217
[4]
  Population Apoptotic (%): 61%
  Population Fragmented Nuclei (%): 14%
  Population Healthy Nuclei (%): 56%
  Population Hoechst High Intensity Objects (%): 4%
  Population Membrane Permeable-Phenotype (%): 25%
  Population Mitochondria Different-Phenotype (%): 100%
  Population Mitotic Cells (%): 38%
  Population Normal (%): 95%
  Population Pyknosed Nuclei (%): 29%
  Population Tubulin-Different-Phenotype (%): 94%
  Total Cell Count: 49
[5]
  Population Apoptotic (%): 40%
  Population Fragmented Nuclei (%): 26%
  Population Healthy Nuclei (%): 52%
  Population Hoechst High Intensity Objects (%): 11%
  Population Membrane Permeable-Phenotype (%): 25%
  Population Mitochondria Different-Phenotype (%): 3%
  Population Mitotic Cells (%): 60%
  Population Normal (%): 88%
  Population Pyknosed Nuclei (%): 20%
  Population Tubulin-Different-Phenotype (%): 42%
  Total Cell Count: 136
[6]
  Population Apoptotic (%): 33%
  Population Fragmented Nuclei (%): 10%
  Population Healthy Nuclei (%): 77%
  Population Hoechst High Intensity Objects (%): 3%
  Population Membrane Permeable-Phenotype (%): 5%
  Population Mitochondria Different-Phenotype (%): 13%
  Population Mitotic Cells (%): 66%
  Population Normal (%): 96%
  Population Pyknosed Nuclei (%): 12%
  Population Tubulin-Different-Phenotype (%): 5%
  Total Cell Count: 67
[7]
  Population Apoptotic (%): 72%
  Population Fragmented Nuclei (%): 23%
  Population Healthy Nuclei (%): 51%
  Population Hoechst High Intensity Objects (%): 25%
  Population Membrane Permeable-Phenotype (%): 9%
  Population Mitochondria Different-Phenotype (%): 50%
  Population Mitotic Cells (%): 27%
